Several values for one entry are separate records, joined by “and”; a condition that tells them apart may be missing. Identical values can stand only once. Entries after “also recorded” stand apart in the source; their conditions may differ. Each block holds one compound with its values, some of them ahead of it.
What was measured:
[1] = target: T1, APN in rat brain membranes (Rattus norvegicus, UniProt P15684); assay: Competition with [125I]RB 129 binding on rat brain membranes; details: for inhibition of specific [125I]RB 129 binding (qualitative): rat brain membranes
T1 sequence (P15684 1-965): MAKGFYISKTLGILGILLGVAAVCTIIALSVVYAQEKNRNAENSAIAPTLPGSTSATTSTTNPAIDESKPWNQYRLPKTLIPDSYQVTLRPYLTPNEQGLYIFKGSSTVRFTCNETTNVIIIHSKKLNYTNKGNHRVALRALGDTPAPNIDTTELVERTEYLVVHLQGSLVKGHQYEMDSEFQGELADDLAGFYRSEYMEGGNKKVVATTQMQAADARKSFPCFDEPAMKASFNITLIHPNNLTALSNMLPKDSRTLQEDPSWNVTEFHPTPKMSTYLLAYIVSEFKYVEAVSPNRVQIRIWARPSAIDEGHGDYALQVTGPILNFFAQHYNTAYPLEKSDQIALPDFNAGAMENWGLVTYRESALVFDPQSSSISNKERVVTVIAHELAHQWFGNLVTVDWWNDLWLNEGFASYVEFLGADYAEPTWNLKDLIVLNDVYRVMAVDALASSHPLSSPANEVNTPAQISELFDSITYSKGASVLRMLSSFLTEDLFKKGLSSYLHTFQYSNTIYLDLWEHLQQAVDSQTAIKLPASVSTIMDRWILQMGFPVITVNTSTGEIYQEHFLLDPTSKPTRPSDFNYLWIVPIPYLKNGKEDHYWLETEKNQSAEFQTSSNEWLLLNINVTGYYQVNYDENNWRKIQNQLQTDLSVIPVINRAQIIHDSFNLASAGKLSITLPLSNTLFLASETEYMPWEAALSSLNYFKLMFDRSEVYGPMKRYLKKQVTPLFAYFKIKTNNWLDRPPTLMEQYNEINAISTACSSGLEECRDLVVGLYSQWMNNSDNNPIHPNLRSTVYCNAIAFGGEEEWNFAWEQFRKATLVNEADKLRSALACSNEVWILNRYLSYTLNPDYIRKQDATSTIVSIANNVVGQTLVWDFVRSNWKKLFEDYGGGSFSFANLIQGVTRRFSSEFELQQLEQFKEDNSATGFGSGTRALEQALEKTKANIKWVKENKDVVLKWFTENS

pure porcine APN = details: read-out: K i in enzymatic studies; cited from earlier work
recombinant pig APN [2] = target: T2, recombinant pig APN (Sus scrofa, UniProt P15145); type: binding; details: transfected COS-7 cell membranes
T2 sequence (P15145 1-963): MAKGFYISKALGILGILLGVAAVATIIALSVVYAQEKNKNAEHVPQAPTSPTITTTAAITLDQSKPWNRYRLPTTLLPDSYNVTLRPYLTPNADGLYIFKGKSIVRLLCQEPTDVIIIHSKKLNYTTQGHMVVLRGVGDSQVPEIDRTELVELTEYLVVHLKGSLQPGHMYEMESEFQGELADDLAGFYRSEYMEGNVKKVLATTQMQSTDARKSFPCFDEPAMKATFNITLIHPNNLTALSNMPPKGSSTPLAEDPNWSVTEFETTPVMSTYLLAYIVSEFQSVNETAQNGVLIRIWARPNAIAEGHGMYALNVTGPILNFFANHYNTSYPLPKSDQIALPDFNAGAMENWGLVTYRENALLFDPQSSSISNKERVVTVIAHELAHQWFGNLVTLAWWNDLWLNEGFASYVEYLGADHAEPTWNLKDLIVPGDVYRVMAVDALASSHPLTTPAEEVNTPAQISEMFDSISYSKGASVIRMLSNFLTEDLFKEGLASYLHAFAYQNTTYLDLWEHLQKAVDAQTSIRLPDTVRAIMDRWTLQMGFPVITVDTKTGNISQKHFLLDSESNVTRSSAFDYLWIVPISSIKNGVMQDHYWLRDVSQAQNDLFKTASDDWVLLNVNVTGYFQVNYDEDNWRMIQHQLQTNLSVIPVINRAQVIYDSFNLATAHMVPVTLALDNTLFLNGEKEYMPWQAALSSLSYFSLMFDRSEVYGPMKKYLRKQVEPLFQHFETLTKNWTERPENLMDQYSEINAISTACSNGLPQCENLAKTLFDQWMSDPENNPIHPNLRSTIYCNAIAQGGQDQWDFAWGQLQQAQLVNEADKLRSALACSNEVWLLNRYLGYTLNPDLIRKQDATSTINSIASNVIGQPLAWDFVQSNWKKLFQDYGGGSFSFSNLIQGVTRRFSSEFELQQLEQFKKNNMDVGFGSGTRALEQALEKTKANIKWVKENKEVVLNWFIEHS

NEP = details: read-out: K i for NEP; enzymatic assay; cited from earlier work
[3] = target: T1, APN in rat brain membranes; assay: [125I]RB 129 kinetic and saturation binding to rat brain membranes
Method in brief: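 Rat brain minus cerebellum homogenised in 50 mM Tris–HCl pH 7.4, spun at 1000×g then 100 000×g; pellet resuspended in buffer with 0.02% bacitracin, 0.4–0.6 mg protein/ml. Incubations at 35°C with thiorphan. Kinetics used 100 pM [125I]RB 129, with dissociation started by 1 μM unlabeled RB 129 after 120 min. Saturation ran 0.075–8 nM for 80 min. Nonspecific binding defined with 1 μM RB 129; bound ligand collected on GF/B filters.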

APN mutant E^350A = target: T3, APN mutant E^350A (Sus scrofa, UniProt P15145, E350A); assay: [125I]RB 129 binding to mutated APN expressed in COS-7 cells; set-up: species or system pig; details: E^350A mutated APN in COS-7 cells
T3 sequence (P15145 2-963 E350A): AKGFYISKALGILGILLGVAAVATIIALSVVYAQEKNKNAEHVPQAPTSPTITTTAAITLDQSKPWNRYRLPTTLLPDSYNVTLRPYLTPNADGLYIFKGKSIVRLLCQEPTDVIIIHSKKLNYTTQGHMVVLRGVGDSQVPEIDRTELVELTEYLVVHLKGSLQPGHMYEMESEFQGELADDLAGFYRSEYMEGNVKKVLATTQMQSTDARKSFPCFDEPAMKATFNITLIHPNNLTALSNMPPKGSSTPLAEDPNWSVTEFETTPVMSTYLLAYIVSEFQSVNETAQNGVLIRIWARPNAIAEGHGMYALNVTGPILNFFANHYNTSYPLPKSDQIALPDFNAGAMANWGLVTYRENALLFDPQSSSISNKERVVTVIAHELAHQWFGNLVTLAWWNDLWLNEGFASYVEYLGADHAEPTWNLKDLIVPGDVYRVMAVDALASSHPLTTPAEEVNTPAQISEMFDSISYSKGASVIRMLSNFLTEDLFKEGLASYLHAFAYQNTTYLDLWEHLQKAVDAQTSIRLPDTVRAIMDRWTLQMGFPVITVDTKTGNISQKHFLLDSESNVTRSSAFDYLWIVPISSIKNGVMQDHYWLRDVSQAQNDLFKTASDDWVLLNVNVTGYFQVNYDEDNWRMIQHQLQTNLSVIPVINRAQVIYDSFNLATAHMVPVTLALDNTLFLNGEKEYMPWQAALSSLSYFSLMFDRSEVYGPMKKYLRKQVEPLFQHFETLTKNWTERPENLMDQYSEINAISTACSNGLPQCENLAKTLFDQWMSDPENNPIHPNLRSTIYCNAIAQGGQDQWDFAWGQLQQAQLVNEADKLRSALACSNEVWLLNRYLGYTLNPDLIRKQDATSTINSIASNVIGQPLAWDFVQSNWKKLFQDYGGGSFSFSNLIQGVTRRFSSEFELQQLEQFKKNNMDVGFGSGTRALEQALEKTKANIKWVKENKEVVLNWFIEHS
Method in brief: (§1)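 Pig APN cDNA, wild-type or E350A, in pcDNA3 was electroporated (50 μg per 10×10^6 cells) into COS-7 cells grown in DMEM with 10% FCS, then kept 48 h at 37°C. Membranes (100 000×g) were resuspended in 50 mM Tris–HCl pH 7.4 with 0.02% bacitracin, 50–100 μg protein/tube. Saturation used 0.075–8 nM [125I]RB 129 for 80 min at 35°C with thiorphan, 1 μM RB 129 for nonspecific binding, GF/B filtration and Scatchard analysis.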

recombinant pig APN [4] = target: T2, recombinant pig APN; type: binding
Method in brief: as §1

SMILES: NC(CS)Cc1ccccc1 (stereo not shown) [Phe‐thiol]
inhibition of specific [125I]RB 129 binding (qualitative) [1]: concentration‐dependent inhibition | Ki (pure porcine APN): 12.1 nM

fold lower affinity in rat brain binding versus enzymatic assay ([1]; rat brain membrane K i vs enzymatic K i on porcine APN): more than 10 fold | inhibition of specific [125I]RB 129 binding (qualitative) [1]: concentration‐dependent inhibition | inhibition of specific [125I]RB 129 binding (qualitative) (recombinant pig APN [2]): concentration‐dependent inhibition
SMILES: O=C(CC(Cc1ccccc1)C(=O)N[C@@H](Cc1ccccc1)C(=O)O)NO (stereo partly shown) [RB 38A]
Ki (pure porcine APN): 120 nM

inhibition of specific [125I]RB 129 binding (qualitative) [1]: concentration‐dependent inhibition | inhibition of specific [125I]RB 129 binding (qualitative) (recombinant pig APN [2]): concentration‐dependent inhibition
SMILES: C[C@H](N)P(=O)(O)C[C@@H](Cc1ccccc1)C(=O)N[C@@H](Cc1ccc(O)c(I)c1)C(=O)O [RB 129, 2(S)‐benzyl‐3‐[hydroxy(1′(R)‐aminoethyl)phosphinyl]propanoyl‐L‐3‐iodotyrosine]
Ki (NEP): 23.6 nM

association rate constant, k +1 ([3]; 100 pM ligand, 35°C, rat brain membranes): 1.58e+06 M⁻¹ s⁻¹ | incubation time to reach binding equilibrium ([3]; 100 pM, 35°C): 80 min | specific binding at routine protein concentration ([3]; 0.4–0.6 mg/ml rat brain membrane protein): 80–98% | dissociation rate constant (k −1) ([3]; dissociation initiated with 1 μM unlabeled RB 129, 35°C): 0.022 min⁻¹ | specific binding at the K d value ([3]; rat brain homogenates): 95% | specific binding at routine protein concentration (recombinant pig APN [4]; 50–100 μg/ml recombinant APN protein): 80–98% | specific binding at the K d value (recombinant pig APN [4]; recombinant APN in COS-7 cells): ~92% | maximal capacity of binding sites (B max) (recombinant pig APN [4]; recombinant APN wild-type in COS-7 cells): 650±67 fmol/mg of protein
SMILES: C[C@H](N)P(=O)(O)C[C@@H](Cc1ccccc1)C(=O)N[C@@H](Cc1ccc(O)c([125I])c1)C(=O)O [[^125I]RB 129, 2(S)‐benzyl‐3‐[hydroxy(1′(R)‐aminoethyl)phosphinyl]propanoyl‐L‐3‐[^125I]iodotyrosine]
maximal capacity of binding sites (B max) ([3]; saturation, rat brain homogenates): 722±88 fmol/mg of protein and 722 fmol/mg of protein | specific binding on mutated APN (APN mutant E^350A): No specific binding; also recorded: non‐measurable specific binding

From article PMC7141570 (Febs Letters, 2000)
